Data published in ChEMBL document CHEMBL1147933, “Conformationally restricted homotryptamines 3. Indole tetrahydropyridines and cyclohexenylamines as selective serotonin reuptake inhibitors” (Bioorg Med Chem Lett, 2007).
Active and inactive are the calls of the source. The rule behind the calls is not given here.

Assays:
[1] = biological target: T1, Sodium-dependent noradrenaline transporter (Homo sapiens, UniProt P23975); assay: Inhibition of human NET at 1 uM
[2] = biological target: T2, Sodium-dependent serotonin transporter (Homo sapiens, UniProt P31645); assay: Displacement of [3H]citalopram from human SERT expressed in HEK293 cells; format: cell-based
T2 sequence (P31645 whole entry): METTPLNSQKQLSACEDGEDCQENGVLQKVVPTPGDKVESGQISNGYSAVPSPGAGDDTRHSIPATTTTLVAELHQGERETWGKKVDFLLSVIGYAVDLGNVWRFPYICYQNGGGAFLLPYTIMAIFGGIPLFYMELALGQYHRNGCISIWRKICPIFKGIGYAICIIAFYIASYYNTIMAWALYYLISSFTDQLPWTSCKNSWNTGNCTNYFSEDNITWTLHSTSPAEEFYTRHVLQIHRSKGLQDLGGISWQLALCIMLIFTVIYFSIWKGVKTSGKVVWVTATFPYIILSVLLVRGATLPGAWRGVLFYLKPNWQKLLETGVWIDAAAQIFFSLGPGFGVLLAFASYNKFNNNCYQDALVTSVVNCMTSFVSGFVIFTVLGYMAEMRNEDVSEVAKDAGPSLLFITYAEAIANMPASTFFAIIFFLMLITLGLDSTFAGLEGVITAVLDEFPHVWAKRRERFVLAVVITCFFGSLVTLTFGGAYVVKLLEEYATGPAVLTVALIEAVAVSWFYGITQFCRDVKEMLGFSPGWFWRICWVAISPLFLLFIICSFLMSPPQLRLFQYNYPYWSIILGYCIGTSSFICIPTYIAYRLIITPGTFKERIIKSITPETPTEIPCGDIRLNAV
How it was run: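 Membrane homogenates from HEK-293 cells stably expressing human SERT, incubated 1 h at 25 °C with 2 nM [3H]citalopram (85 Ci/mmol) and increasing test concentrations. Non-specific binding defined with 10 µM fluoxetine. Specific binding plotted against −log drug concentration, and the midpoint of the displacement curve was taken as IC50.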

[3] = biological target: T3, Sodium-dependent dopamine transporter (Homo sapiens, UniProt Q01959); assay: Inhibition of human DAT at 1 uM
T3 sequence (Q01959 whole entry): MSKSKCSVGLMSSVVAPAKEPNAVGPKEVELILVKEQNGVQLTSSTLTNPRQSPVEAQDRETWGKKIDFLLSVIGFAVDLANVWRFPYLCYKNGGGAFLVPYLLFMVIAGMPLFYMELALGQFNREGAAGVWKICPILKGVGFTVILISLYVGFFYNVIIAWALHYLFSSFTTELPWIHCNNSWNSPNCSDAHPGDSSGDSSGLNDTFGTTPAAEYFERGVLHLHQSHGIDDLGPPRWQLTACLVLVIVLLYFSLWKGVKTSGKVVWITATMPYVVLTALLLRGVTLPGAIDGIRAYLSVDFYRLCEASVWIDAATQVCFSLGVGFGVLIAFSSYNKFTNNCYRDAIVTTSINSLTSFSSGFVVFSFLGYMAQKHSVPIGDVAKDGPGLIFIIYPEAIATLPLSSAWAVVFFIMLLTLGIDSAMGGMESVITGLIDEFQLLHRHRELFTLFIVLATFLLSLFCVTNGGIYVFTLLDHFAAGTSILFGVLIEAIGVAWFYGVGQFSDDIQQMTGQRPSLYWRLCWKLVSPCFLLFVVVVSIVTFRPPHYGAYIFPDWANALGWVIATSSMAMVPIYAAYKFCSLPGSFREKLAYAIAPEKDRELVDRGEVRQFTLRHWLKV

Rattus norvegicus [4] = assay: Increase in fluoxetine-induced serotonin concentration in rat frontal cortex by microdialysis at 10 mg/kg, po; format: functional, organism-based; set-up: dose 10 mg/kg
[5] = biological target: T3, Sodium-dependent dopamine transporter; assay: Displacement of [125I]RTI-55 from human DAT expressed in HEK293 cells; format: cell-based
How it was run: (§1)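 Membrane homogenates from HEK-293 cell lines stably transfected with the human transporter, incubated with 125I ligands: [125I]RTI-55 for SERT (260 pM) and DAT (125 pM), and custom [125I]nisoxetine for NET (300 pM). Reactions run in 384-well format and filter-harvested. IC50 taken from a 20-point concentration curve in a single experiment.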

[6] = biological target: T1, Sodium-dependent noradrenaline transporter; assay: Displacement of [125I]Nisoxetine from human NET expressed in HEK293 cells; format: cell-based; how it was run: as §1
[7] = biological target: T2, Sodium-dependent serotonin transporter; assay: Displacement of [125I]RTI-55 from human SERT expressed in HEK293 cells; format: cell-based; how it was run: as §1
Rattus norvegicus [8] = assay: Increase in fluoxetine-induced serotonin concentration in rat frontal cortex by microdialysis at 1 mg/kg, ip; format: functional, organism-based; set-up: dose 1 mg/kg

T1 sequence (P23975 whole entry): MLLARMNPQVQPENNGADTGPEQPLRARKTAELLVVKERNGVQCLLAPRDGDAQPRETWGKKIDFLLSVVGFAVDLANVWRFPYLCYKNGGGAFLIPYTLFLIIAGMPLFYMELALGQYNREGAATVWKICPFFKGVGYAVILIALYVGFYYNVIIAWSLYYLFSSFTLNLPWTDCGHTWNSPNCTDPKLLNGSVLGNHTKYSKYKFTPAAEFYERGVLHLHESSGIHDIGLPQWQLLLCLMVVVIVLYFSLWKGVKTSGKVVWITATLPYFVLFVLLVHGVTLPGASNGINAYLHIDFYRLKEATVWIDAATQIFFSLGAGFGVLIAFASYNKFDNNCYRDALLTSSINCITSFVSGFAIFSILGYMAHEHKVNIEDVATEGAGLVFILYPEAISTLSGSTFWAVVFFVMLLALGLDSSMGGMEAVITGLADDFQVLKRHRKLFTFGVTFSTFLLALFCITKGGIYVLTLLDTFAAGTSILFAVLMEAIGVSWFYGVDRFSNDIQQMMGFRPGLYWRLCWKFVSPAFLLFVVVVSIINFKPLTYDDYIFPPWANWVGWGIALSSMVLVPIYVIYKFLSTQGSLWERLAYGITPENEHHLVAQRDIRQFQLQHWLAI

## CN(C)C1CC=C(c2c[nH]c3ccccc23)CC1 (stereo not given)
[1]
  inhibition: 70%
[2]
  IC50: 3.1 nM
[3]
  inhibition: 67%

## Cc1ccc2[nH]cc(C3=CCC(N(C)C)CC3)c2c1 (stereo not given)
[2]
  IC50: 770 nM

## CN(C)C1CC=C(c2c[nH]c3ccc(C#N)cc23)CC1 (stereo not given)
[1]
  inhibition: 90%
Rattus norvegicus [4]
  Activity: Active
[2]
  IC50: 1.6 nM
[5]
  IC50: 97 nM
[6]
  IC50: 57 nM
[3]
  inhibition: 71%
[7]
  IC50: 0.34 nM
Rattus norvegicus [8]
  Activity: Active

## CN(C)[C@H]1CC=C(c2c[nH]c3ccc(C#N)cc23)CC1
[2]
  IC50: 0.72 nM
[5]
  IC50: 290 nM
[6]
  IC50: 390 nM
[7]
  IC50: 0.4 nM

## Cc1ccc2[nH]cc(C3=CCN(C)CC3)c2c1
[2]
  IC50: 910 nM

## COc1ccc2[nH]cc(C3=CCN(C)CC3)c2c1
[2]
  IC50: 730 nM

## CN1CC=C(c2c[nH]c3ccc(F)cc23)CC1
[2]
  IC50: 160 nM

## CN1CC=C(c2c[nH]c3ccc([N+](=O)[O-])cc23)CC1
[1]
  inhibition: 27%
[2]
  IC50: 40 nM
[3]
  inhibition: 73%

## CN(C)C1CC=C(c2c[nH]c3ccc([N+](=O)[O-])cc23)CC1 (stereo not given)
[1]
  inhibition: 81%
[2]
  IC50: 1 nM
[3]
  inhibition: 74%

## CN(C)C1CC=C(c2c[nH]c3ccc(Br)cc23)CC1 (stereo not given)
[1]
  inhibition: 99%
[2]
  IC50: 5.3 nM
[3]
  inhibition: 95%

## CN1CC=C(c2c[nH]c3ccc(Cl)cc23)CC1
[2]
  IC50: 240 nM

## COc1ccc2[nH]cc(C3=CCC(N(C)C)CC3)c2c1 (stereo not given)
[2]
  IC50: 150 nM

## CN(C)C1CC=C(c2c[nH]c3ccc(Cl)cc23)CC1 (stereo not given)
[1]
  inhibition: 34%
[2]
  IC50: 19 nM
[3]
  inhibition: 16%

## CN1CC=C(c2c[nH]c3ccc(C#N)cc23)CC1
[1]
  inhibition: 15%
[2]
  IC50: 19 nM
[3]
  inhibition: 56%

## CN(C)[C@@H]1CC=C(c2c[nH]c3ccc(C#N)cc23)CC1
[2]
  IC50: 1.1 nM
[5]
  IC50: 80 nM
[6]
  IC50: 37 nM
[7]
  IC50: 0.56 nM

## CN1CC=C(c2c[nH]c3ccccc23)CC1
[2]
  IC50: 690 nM

## CN(C)C1CC=C(c2c[nH]c3ccc(F)cc23)CC1 (stereo not given)
[1]
  inhibition: 35%
[2]
  IC50: 14 nM
[3]
  inhibition: 23%

## CN1CC=C(c2c[nH]c3ccc(Br)cc23)CC1
[2]
  IC50: 210 nM
